Legend:
SK-MEL-5 = test: Growth inhibition of human SK-MEL-5 cells incubated for 48 hrs by sulforhodamine B assay; type: functional; conditions: SK-MEL-5, 48 h
[1] = Stability in human liver microsome assessed as parent compound remaining at 20 uM after 60 mins in presence of NADPH by LC-MS/MS analysis; type: ADME; conditions: liver microsomes, read-out: Stability
How it was run: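 Human liver microsomes (both genders; 1.0 mg/mL) in 100 mM PBS pH 7.4 with 3 mM MgCl2 and 10 mM NADPH, preincubated at 37 °C. Reaction started with compound at 20 μM final (from DMSO stock); propranolol 5 μM as control. Aliquots at 0 and 60 min quenched in ice-cold ACN. Analysed by LC/MS/MS on a C18 column, 5–75% B gradient over 30 min, ESI.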

SF-295 = test: Growth inhibition of human SF295 cells incubated for 48 hrs by sulforhodamine B assay; type: functional; conditions: SF-295, 48 h
M14 = test: Growth inhibition of human M14 cells incubated for 48 hrs by sulforhodamine B assay; type: functional; conditions: M14, 48 h
[2] = Resistance index, ratio of IC50 for human SKOV3-MDR1-M6/6 cells to IC50 for human SKOV3 cells; type: functional
How it was run: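 Antiproliferative IC50 by SRB assay (cellular protein) in each isogenic pair: SK-OV-3 parental versus Pgp-expressing, and parental HeLa versus wild-type βIII-tubulin-expressing HeLa. Rr is the IC50 ratio of the modified line to the parental line. At least three independent experiments, each in triplicate, mean ± SD.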

MOLT-4 = test: Growth inhibition of human MOLT4 cells incubated for 48 hrs by sulforhodamine B assay; type: functional; conditions: MOLT-4, 48 h
LOX IMVI = test: Growth inhibition of human LOXIMVI cells incubated for 48 hrs by sulforhodamine B assay; type: functional
ACHN = test: Growth inhibition of human ACHN cells incubated for 48 hrs by sulforhodamine B assay; type: functional
HL-60(TB) = test: Growth inhibition of human HL-60(TB) cells incubated for 48 hrs by sulforhodamine B assay; type: functional; conditions: HL-60, 48 h
K562 = test: Growth inhibition of human K562 cells incubated for 48 hrs by sulforhodamine B assay; type: functional; conditions: K562, 48 h
NCI/ADR-RES = test: Growth inhibition of human NCI/ADR-RES cells incubated for 48 hrs by sulforhodamine B assay; type: functional
IGROV-1 = test: Growth inhibition of human IGROV1 cells incubated for 48 hrs by sulforhodamine B assay; type: functional; conditions: IGROV-1, 48 h
HCT-116 = test: Growth inhibition of human HCT116 cells incubated for 48 hrs by sulforhodamine B assay; type: functional; conditions: HCT-116, 48 h
OVCAR-8 = test: Growth inhibition of human OVCAR8 cells incubated for 48 hrs by sulforhodamine B assay; type: functional; conditions: OVCAR-8, 48 h
SNB-75 = test: Growth inhibition of human SNB75 cells incubated for 48 hrs by sulforhodamine B assay; type: functional; conditions: SNB-75, 48 h
NCI-H226 = test: Growth inhibition of human NCI-H226 cells incubated for 48 hrs by sulforhodamine B assay; type: functional; conditions: NCI-H226, 48 h
NCI-H460 = test: Growth inhibition of human NCI-H460 cells incubated for 48 hrs by sulforhodamine B assay; type: functional; conditions: NCI-H460, 48 h
RXF 393 = test: Growth inhibition of human RXF393 cells incubated for 48 hrs by sulforhodamine B assay; type: functional; conditions: RXF 393, 48 h
[3] = Antiproliferative activity against human SKOV3-MDR1-M6/6 cells by SRB assay; type: functional
OVCAR-4 = test: Growth inhibition of human OVCAR4 cells incubated for 48 hrs by sulforhodamine B assay; type: functional; conditions: OVCAR-4, 48 h
HeLa = test: Antiproliferative activity against human HeLa cells by SRB assay; type: functional, cell-based
SW-620 = test: Growth inhibition of human SW620 cells incubated for 48 hrs by sulforhodamine B assay; type: functional; conditions: SW-620, 48 h
Bos taurus = organism: Bos taurus; test: Inhibition of [3H]colchicine binding to bovine brain tubulin at 5 uM measured after 10 mins by scintillation counting method relative to control
How it was run: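 Reactions of 0.1 mL held 1.0 μM bovine brain tubulin, 5.0 μM [3H]colchicine, inhibitor at 1.0 or 5.0 μM, colchicine-binding stabilizing components and 5% DMSO, assembled on ice with tubulin added last. Incubated 10 min at 37 °C, stopped with ice water, filtered through DEAE-cellulose filters. Bound radiolabel counted by scintillation.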

HCC 2998 = test: Growth inhibition of human HCC2998 cells incubated for 48 hrs by sulforhodamine B assay; type: functional; conditions: HCC 2998, 48 h
SK-MEL-28 = test: Growth inhibition of human SK-MEL-28 cells incubated for 48 hrs by sulforhodamine B assay; type: functional; conditions: SK-MEL-28, 48 h
CCRF-CEM = test: Growth inhibition of human CCRF-CEM cells incubated for 48 hrs by sulforhodamine B assay; type: functional
MDA-MB-435 = test: Growth inhibition of human MDA-MB-435 cells incubated for 48 hrs by sulforhodamine B assay; type: functional; conditions: MDA-MB-435, 48 h
Hs-578T = test: Growth inhibition of human Hs578T cells incubated for 48 hrs by sulforhodamine B assay; type: functional
HCT-15 = test: Growth inhibition of human HCT15 cells incubated for 48 hrs by sulforhodamine B assay; type: functional; conditions: HCT-15, 48 h
RPMI-8226 = test: Growth inhibition of human RPMI8226 cells incubated for 48 hrs by sulforhodamine B assay; type: functional; conditions: RPMI-8226, 48 h
MDA-MB-231 = test: Growth inhibition of human MDA-MB-231 cells incubated for 48 hrs by sulforhodamine B assay; type: functional; conditions: MDA-MB-231, 48 h
HT-29 = test: Growth inhibition of human HT-29 cells incubated for 48 hrs by sulforhodamine B assay; type: functional; conditions: HT-29, 48 h
SK-OV-3 = test: Growth inhibition of human SKOV3 cells incubated for 48 hrs by sulforhodamine B assay; type: functional; conditions: SK-OV-3, 48 h
[4] = Inhibition of bovine brain tubulin polymerization assessed as reduction in tubulin assembly pretreated for 15 mins followed by GTP addition by spectrophotometric method; parameters: species or system Bos taurus
How it was run: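 Placed on ice, then 0.4 mM GTP (final) added. Turbidity read at 350 nm after a jump from 0 °C to 30 °C.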

HOP-62 = test: Growth inhibition of human HOP62 cells incubated for 48 hrs by sulforhodamine B assay; type: functional; conditions: HOP-62, 48 h
786-0 = test: Growth inhibition of human 786-0 cells incubated for 48 hrs by sulforhodamine B assay; type: functional; conditions: 786-0, 48 h
SN12C = test: Growth inhibition of human SN12C cells incubated for 48 hrs by sulforhodamine B assay; type: functional
KM12 = test: Growth inhibition of human KM12 cells incubated for 48 hrs by sulforhodamine B assay; type: functional; conditions: KM12, 48 h
SK-MEL-2 = test: Growth inhibition of human SK-MEL-2 cells incubated for 48 hrs by sulforhodamine B assay; type: functional; conditions: SK-MEL-2, 48 h
UACC-62 = test: Growth inhibition of human UACC62 cells incubated for 48 hrs by sulforhodamine B assay; type: functional; conditions: UACC-62, 48 h

CSc1ccc(N(C)c2nc(C)nc3c2CCC3)cc1
GI50 (SK-MEL-5): < 0.01 µM | remaining at 1 h, 20 µM [1]: 46.4% | GI50 (SF-295): < 0.01 µM | GI50 (M14): < 0.01 µM | Ratio IC50 [2]: 1.3 | GI50 (MOLT-4): < 0.01 µM | GI50 (LOX IMVI): < 0.01 µM | GI50 (ACHN): < 0.01 µM | GI50 (HL-60(TB)): < 0.01 µM | GI50 (K562): < 0.01 µM | GI50 (NCI/ADR-RES): < 0.01 µM | GI50 (IGROV-1): < 0.01 µM | GI50 (HCT-116): < 0.01 µM | GI50 (OVCAR-8): < 0.01 µM | GI50 (SNB-75): < 0.01 µM | GI50 (NCI-H226): < 0.01 µM | GI50 (NCI-H460): < 0.01 µM | GI50 (RXF 393): < 0.01 µM | IC50 [3]: 0.0093 µM | GI50 (OVCAR-4): < 0.01 µM | IC50 (HeLa): 0.007 µM | GI50 (SW-620): < 0.01 µM | inhibition (Bos taurus): 92% | GI50 (HCC 2998): < 0.01 µM | GI50 (SK-MEL-28): > 10 µM | GI50 (CCRF-CEM): < 0.01 µM | GI50 (MDA-MB-435): < 0.01 µM | GI50 (Hs-578T): < 0.01 µM | GI50 (HCT-15): < 0.01 µM | GI50 (RPMI-8226): < 0.01 µM | GI50 (MDA-MB-231): < 0.01 µM | GI50 (HT-29): < 0.01 µM | GI50 (SK-OV-3): < 0.01 µM | IC50 [4]: 1.3 µM | GI50 (HOP-62): < 0.01 µM | GI50 (786-0): < 0.01 µM | GI50 (SN12C): < 0.01 µM | GI50 (KM12): < 0.01 µM | GI50 (SK-MEL-2): < 0.01 µM | GI50 (UACC-62): < 0.01 µM
